Measured values from ChEMBL document CHEMBL3421528, “Synthesis and evaluation of fluorinated fingolimod (FTY720) analogues for sphingosine-1-phosphate receptor molecular imaging by positron emission tomography” (J Med Chem, 2015).

How the values were obtained:
Blood = experiment: Drug uptake in wild type C57BL/6 mouse blood at 400 KBq/g, iv measured at 90 mins by PET analysis; type: ADME, organism-based; details: in vivo, 1.5 h
In short: (§1)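 Male C57BL/6 wild-type mice, 13 weeks old, 21−26 g (n = 4), anaesthetised with isoflurane/O₂. 18F tracer given as a tail-vein bolus of 400 kBq/g in 100 μL, flushed with 100 μL saline. Dynamic list-mode PET was acquired, with CT-defined volumes of interest over the organs. Uptake was expressed as counts/mL in the VOI divided by total mouse counts ×100 (%ID/mL). Time-activity curves ran 0−90 min p.i.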

Lung [1] = experiment: Drug uptake in wild type C57BL/6 mouse lung at 400 KBq/g, iv measured at 20 mins by PET/CT analysis; type: ADME, organism-based; details: in vivo; in short: as §1
Liver = experiment: Drug uptake in wild type C57BL/6 mouse liver at 400 KBq/g, iv measured at 10 mins by PET/CT analysis; type: ADME, organism-based; details: in vivo; in short: as §1
Kidney = experiment: Drug uptake in wild type C57BL/6 mouse kidney at 400 KBq/g, iv measured at 90 mins by PET/CT analysis; type: ADME, organism-based; details: in vivo, 1.5 h; in short: as §1
Lung [2] = experiment: Drug uptake in wild type C57BL/6 mouse lung at 400 KBq/g, iv measured at 90 mins by PET/CT analysis; type: ADME, organism-based; details: in vivo, 1.5 h; in short: as §1
[3] = Drug uptake in wild type C57BL/6 mouse myocardium at 400 KBq/g, iv measured at 10 mins by PET/CT analysis; type: ADME, organism-based; details: in vivo; in short: as §1
Spleen [4] = experiment: Drug uptake in wild type C57BL/6 mouse spleen at 400 KBq/g, iv measured at 10 mins by PET/CT analysis; type: ADME, organism-based; details: in vivo; in short: as §1
Bone = experiment: Drug uptake in wild type C57BL/6 mouse bone at 400 KBq/g, iv measured at 90 mins by PET/CT analysis; type: ADME, organism-based, Bone element; details: in vivo, 1.5 h; in short: as §1
Mus musculus [5] = experiment: Drug uptake in wild type C57BL/6 mouse body parts at 400 KBq/g, iv measured at 90 mins by PET/CT analysis; type: ADME, organism-based; details: in vivo, 1.5 h; in short: as §1
[6] = target: Sphingosine 1-phosphate receptor 1 (Homo sapiens) (UniProt P21453); experiment: Agonist activity at human S1P1 receptor overexpressed in CHO cells assessed as p44/42 MAPK phosphorylation at 1 uM by Western blot analysis; type: cell-based; details: TDE = time-dependent effect
In short: (§2)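 Stably transfected CHO cells overexpressing human S1P1 or S1P3 receptor, serum-starved overnight, then stimulated with test compounds alongside S1P in the same experiment for the indicated times. Cells lysed and lysates resolved on 12% SDS-PAGE gels for Western blot read-out.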

[7] = target: Sphingosine 1-phosphate receptor 3 (Homo sapiens) (UniProt Q99500); experiment: Agonist activity at human S1P3 receptor overexpressed in CHO cells assessed as p44/42 MAPK phosphorylation at 1 uM by Western blot analysis; type: cell-based; details: TDE = time-dependent effect; in short: as §2
Mus musculus [8] = experiment: In vivo inhibition of S1P1 receptor in mouse assessed as peripheral blood WBC at 1.25 mg/kg, ip after 24 hrs by flow cytometric analysis (reference value: 8.94 +/- 0.59 10^6/ml); type: functional; details: route intraperitoneal
Mus musculus [9] = experiment: In vivo inhibition of S1P1 receptor in mouse assessed as peripheral blood CD8+ cells at 1.25 mg/kg, ip after 24 hrs by flow cytometric analysis (reference value: 0.48 +/- 0.05 10^6/ml); type: functional; details: route intraperitoneal
Mus musculus [10] = experiment: In vivo inhibition of S1P1 receptor in mouse assessed as peripheral blood B cells at 1.25 mg/kg, ip after 24 hrs by flow cytometric analysis (reference value: 4.72 +/- 0.53 10^6/ml); type: functional; details: route intraperitoneal
Mus musculus [11] = experiment: In vivo inhibition of S1P1 receptor in mouse assessed as reduction of peripheral blood CD4+ cells at 1.25 mg/kg, ip after 24 hrs by flow cytometric analysis relative to control
Mus musculus [12] = experiment: In vivo inhibition of S1P1 receptor in mouse assessed as reduction of peripheral blood CD8+ cells at 1.25 mg/kg, ip after 24 hrs by flow cytometric analysis relative to control; type: functional; details: in the assay text read “CD4+ cells” for “CD8+ cells”, route intraperitoneal
In short: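 Compound given intraperitoneally at 1.25 mg/kg in 0.9% NaCl (0.2 mg/mL); blood taken retro-orbitally into EDTA after 24 h. Lymphocytes counted by flow cytometry after red-cell lysis and compared with untreated mice. Mean ± SEM, n ≥ 3 independent experiments; p < 0.05 versus control.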

Serum = experiment: Metabolic stability in human serum assessed as retention time at 8.7 MBq at 37 degC after 90 mins by HPLC analysis; type: ADME, cell-free; details: 1.5 h
In short: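 Formulated 18F tracer (20 μL, 8.7 MBq) was added to 200 μL human serum and incubated at 37 °C. Samples were taken at 10, 30, 60 and 90 min and quenched in MeOH/CH₂Cl₂ 1:1. After centrifugation, supernatants were analysed by C18 radio-HPLC (10−90% CH₃CN/0.1% TFA gradient over 15 min, 1.0 mL/min, 254 nm).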

Spleen [13] = experiment: Drug uptake in wild type C57BL/6 mouse spleen at 400 KBq/g, iv measured at 30 mins by PET/CT analysis; type: ADME, organism-based; details: in vivo, 0.5 h; in short: as §1

Chain of Sphingosine 1-phosphate receptor 3 (Homo sapiens) (Q99500 whole entry): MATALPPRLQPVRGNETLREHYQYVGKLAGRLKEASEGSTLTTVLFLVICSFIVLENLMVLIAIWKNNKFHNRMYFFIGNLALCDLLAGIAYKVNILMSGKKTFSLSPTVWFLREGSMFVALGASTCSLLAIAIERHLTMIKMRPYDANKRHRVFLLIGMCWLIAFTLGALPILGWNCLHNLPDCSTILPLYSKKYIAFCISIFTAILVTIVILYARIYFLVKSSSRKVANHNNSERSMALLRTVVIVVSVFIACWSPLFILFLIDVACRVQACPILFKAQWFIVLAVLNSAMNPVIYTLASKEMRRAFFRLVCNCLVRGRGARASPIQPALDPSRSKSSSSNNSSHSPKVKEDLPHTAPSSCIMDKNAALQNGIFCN
Chain of Sphingosine 1-phosphate receptor 1 (Homo sapiens) (P21453 whole entry): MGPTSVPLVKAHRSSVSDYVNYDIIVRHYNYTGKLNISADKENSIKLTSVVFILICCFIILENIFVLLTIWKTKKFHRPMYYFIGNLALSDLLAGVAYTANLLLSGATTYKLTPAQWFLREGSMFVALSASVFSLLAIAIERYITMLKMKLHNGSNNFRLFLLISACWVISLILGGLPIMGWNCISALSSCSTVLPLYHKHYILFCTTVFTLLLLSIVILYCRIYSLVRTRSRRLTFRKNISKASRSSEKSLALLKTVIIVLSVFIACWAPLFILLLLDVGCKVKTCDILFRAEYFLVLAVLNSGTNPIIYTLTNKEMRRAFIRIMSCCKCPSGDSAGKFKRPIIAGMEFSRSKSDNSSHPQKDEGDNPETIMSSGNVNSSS

SMILES	Drug uptake (Blood) [%ID/ml]	Drug uptake (Lung [1]) [%ID/ml]	Drug uptake (Liver) [%ID/ml]	Drug uptake (Kidney) [%ID/ml]	Drug uptake (Lung [2]) [%ID/ml]	Drug uptake [3] [%ID/ml]	Drug uptake (Bone)	Drug uptake (Mus musculus [5])	Activity [6]	Activity [7]	Activity (Mus musculus [8]) [×10⁶ /ml]	Activity (Mus musculus [9]) [×10⁶ /ml]	Activity (Mus musculus [10]) [×10⁶ /ml]	inhibition in vivo at 1.25 mg/kg (Mus musculus [12]) [%]	other results
NC(CO)(CO)CCc1ccc(CCCCCC[18F])cc1	4	5	25	20	4	8	Not Active	Not Active							Drug uptake (Spleen [4]): 7 %ID/ml
NC(CO)(CCc1ccc(CCCCCCCCF)cc1)COP(=O)(O)O (stereo not given)									tde	tde	3.93	0.14	1.05		inhibition in vivo at 1.25 mg/kg (Mus musculus [11]): 89%
NC(CO)(CO)CCc1ccc(CCCCCCCCF)cc1											3.04	0.03	1.03	95	
NC(CO)(CO)CCc1ccc(CCCCCCCC[18F])cc1	4	6.4	25	20	4.8	8.6	Not Active	Not Active							Retention_time (Serum): 11.15 min; Drug uptake (Spleen [13]): 7.8 %ID/ml
CCCCCCCCCCCCC/C=C/[C@@H](O)[C@@H](N)COP(=O)(O)O									tde	tde					
NC(CO)(CO)CCc1ccc(CCCCCCF)cc1											4.91	0.25	2.23	59	
